ARNT TACC3 PPI: disruptors of ARNT/TACC3 protein interaction, primary screen, biochemical, AlphaScreen, single concentration; AlphaScreen His-ARNT PAS-B/GST-TACC3 binding, luminescence; TACC3 fragment carries E629A point mutation; inhibition, % at 9.99 µM; actives 0.66% (n = 390,000);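 active means mean inhibition of replicates at least 50% and at least half of replicates each reaching 50%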
FN deposition inh: inhibitors of fibronectin matrix deposition, primary screen, AH1F cells, Alexa488-fibronectin fluorescence, plate reader | AH1F fibroblasts, overnight | inhibition, % at 12.6 µM | actives 0.086% (n = 350,000);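 active means mean inhibition across replicates of 30% or more, regardless of how many single replicates reach that level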
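Material: AH1F fibroblast monolayer depositing Alexa488-labelled fibronectin into matrix / Amount: 10000 AH1F cells per well / Signal: fluorescence 485/525 nm / Medium: DMEM, 2% serum / Compound: single dose, pinned / Incubation: 1 h cell adhesion before compound, then overnight fibronectin incubation / Reagent: Alexa488-FN, 24 nM final / Read-out: inhibition of fibronectin deposition signal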
PDI inh: inhibitors of human PDI, primary screen, biochemical, turbidity, single point, plate reader; Protein disulfide-isomerase (Homo sapiens), P07237; PDI insulin aggregation turbidity, A650, 90 min; inhibition, % at 10 µM; actives 0.052% (n = 350,000); AID 588391, 2011;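 active means mean inhibition across replicates of 30% or more, whatever share of single replicates reach that level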
FGF22 binding: binders of human FGF22 protein, primary screen, FGF22 synaptogenesis inhibitor project, biophysical, thermal shift, single point; recombinant FGF22 thermal shift, SYPRO orange fluorescence; percent of sucrose octasulfate shift, DMSO zero; activity (Tm shift, normalised), % at 9.99 µM; actives 1.5% (n = 340,000); Fibroblast growth factor 22 (Homo sapiens), Q9HCT0;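 active means mean Tm shift, scaled 0 neutral to 100 positive control, at about 1.3% or above, every replicate too, limit read from the data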
Target sequence (Q9HCT0 whole entry, looked up): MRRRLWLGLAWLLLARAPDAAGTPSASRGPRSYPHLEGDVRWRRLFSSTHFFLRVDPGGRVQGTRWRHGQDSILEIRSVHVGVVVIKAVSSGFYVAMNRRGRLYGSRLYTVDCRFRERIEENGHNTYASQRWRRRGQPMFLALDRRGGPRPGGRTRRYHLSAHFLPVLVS
AF4-AF9 inh: inhibitors of AF4 peptide binding to AF9, primary screen, biochemical, AlphaScreen, biotin-AF4 peptide, FLAG-AF9, single point; inhibition, % at 10 µM; actives 0.47% (n = 350,000); AID 651704, 2012;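 active means every replicate reaching a set inhibition limit, whatever the replicate mean, cut at about 25% in these data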
Target sequence (P42568 whole entry, looked up): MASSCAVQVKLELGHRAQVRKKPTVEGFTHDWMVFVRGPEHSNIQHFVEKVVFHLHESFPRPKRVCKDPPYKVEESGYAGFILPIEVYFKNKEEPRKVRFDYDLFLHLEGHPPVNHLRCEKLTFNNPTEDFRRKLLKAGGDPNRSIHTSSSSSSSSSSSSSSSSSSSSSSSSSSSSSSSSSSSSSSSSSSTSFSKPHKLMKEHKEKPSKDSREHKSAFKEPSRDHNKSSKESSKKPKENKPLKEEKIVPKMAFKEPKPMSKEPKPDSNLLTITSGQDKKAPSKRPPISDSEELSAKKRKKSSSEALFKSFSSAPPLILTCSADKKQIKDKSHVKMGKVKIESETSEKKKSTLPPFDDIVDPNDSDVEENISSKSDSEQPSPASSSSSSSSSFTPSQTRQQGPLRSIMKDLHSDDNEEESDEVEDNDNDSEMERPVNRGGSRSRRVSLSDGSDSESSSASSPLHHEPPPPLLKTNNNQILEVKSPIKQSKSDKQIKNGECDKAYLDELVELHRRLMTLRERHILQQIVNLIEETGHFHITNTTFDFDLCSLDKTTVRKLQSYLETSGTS
ERp5 block: inhibitors of ERp5-driven insulin aggregation, primary screen, biochemical, turbidity, absorbance 650 nm, single point; Protein disulfide-isomerase A6 (Homo sapiens), Q15084; 90 min; inhibition, % at 9.99 µM; actives 0.05% (n = 350,000); AID 651711, 2012;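 active means mean replicate inhibition above about 25%, with every replicate also reaching it, limit read from the data, passing the limit was not always enough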
Of the large screens only hits and unclear results are named; the others gave an inactive call. Compounds with a hit are over-represented: about 2.1% of the library has one in this group of screens.

CO[C@@H]1CN(C)C(=O)c2cc(NC(=O)c3cc(C)on3)ccc2OC[C@H](C)N(C(=O)C2CC2)C[C@H]1C	none (no result: PDI inh)
CSc1ncccc1C(=O)OC(C)C(=O)Nc1ccc2c(c1)OCCO2 (stereo not given)	none (no result: ARNT TACC3 PPI)
Cc1nnc(SCC(=O)NCc2ccc3c(c2)OCO3)n1C	FGF22 binding 43.4
CO[C@H]1CN(C)C(=O)c2ccc(NS(=O)(=O)c3ccccc3)cc2OC[C@@H](C)NC[C@H]1C	none (no result: PDI inh)
Cc1cc(/C=C2/SC(=S)N(c3ccc([N+](=O)[O-])cc3)C2=O)c(C)n1-c1cccnc1	FGF22 binding 43
CC(C)c1ccc(NC(=O)COC(=O)COc2ccccc2)cc1	FGF22 binding 43.1 (no result: ARNT TACC3 PPI)
Cc1cc2c(cc1S(=O)(=O)N1CCN(c3ccccc3)CC1)OCC(=O)N2	none (no result: PDI inh)
CN(C)CC/C=C1\c2ccccc2Sc2cc(F)c(Cl)cc21	AF4-AF9 inh 28
Cc1ccc(S(=O)(=O)N(C)C[C@H]2Oc3ccc(NS(=O)(=O)c4ccccc4)cc3CC(=O)N([C@H](C)CO)C[C@@H]2C)cc1	none (no result: FN deposition inh, PDI inh)
Nc1nc(SCn2nnc3ccccc3c2=O)n[nH]1	FGF22 binding 43
C[C@H](CO)N1C[C@H](C)[C@H](CN(C)S(=O)(=O)c2cn(C)cn2)Oc2ccc(NC(=O)c3ccncc3)cc2CC1=O	none (no result: ARNT TACC3 PPI, FN deposition inh, PDI inh)
Cc1ccc(S(=O)(=O)Nc2ccc3c(c2)C(=O)N([C@H](C)CO)C[C@@H](C)[C@@H](CN(C)C(=O)CCCN(C)C)OCCCC[C@@H](C)O3)cc1	none (no result: PDI inh)
CCC(CC)c1nnc(NC(=O)C2=NNC(=O)CC2)s1	FGF22 binding 43
C[C@H](CO)N1C[C@H](C)[C@H](CN(C)CC2CC2)Oc2cc(-c3cccc(C#N)c3)ccc2S1(=O)=O	none (no result: FN deposition inh, PDI inh)
CC(C)COc1ccc(C(=O)OCCN2CCCCC2)cc1	ARNT TACC3 PPI active
Cc1cc(C)n(-c2ccc(C(=O)Nc3cccc(S(=O)(=O)N(C)C)c3)cc2)n1	none
CN1C(=O)c2cc(NC(=O)c3ccc(F)cc3)ccc2OC[C@@H]2O[C@H](CC(=O)NCC3CC3)CC[C@@H]21	none (no result: PDI inh)
Cc1cccc(NC(=O)Nc2ccc(S(=O)(=O)Nc3onc(C)c3C)cc2)c1	FN deposition inh 37
Cn1c(CNC(=O)c2ccco2)nnc1SCC(=O)Nc1c(F)cc(F)cc1Br	FGF22 binding 44
O=C(CSc1nc2ccccc2s1)N/N=C/c1ccc(C(=O)O)cc1	FN deposition inh 35
O=C(Nc1ccccc1)Nc1ccc2c(c1)[C@H]1C[C@@H](CC(=O)N3CCOCC3)O[C@@H](CO)[C@H]1O2	none (no result: PDI inh, AF4-AF9 inh, ERp5 block)
COc1cc2c(cc1OC)-c1cc(NC3CCCCCCC3)nc(=O)n1CC2	none (no result: FN deposition inh, FGF22 binding, AF4-AF9 inh, ERp5 block)
COc1ccc2c3c(n(C)c2c1)[C@H](CO)N(Cc1ccncc1)CC31CCN(C(=O)C2CCCCC2)CC1	AF4-AF9 inh 30.6 (no result: ARNT TACC3 PPI, FN deposition inh, PDI inh)
COc1ccc2c3c(n(C)c2c1)[C@H](CO)N(Cc1ccc(Cl)cc1)CC31CCN(CC2CC2)CC1	AF4-AF9 inh 29.5 (no result: ARNT TACC3 PPI, PDI inh)
COc1ccccc1/C=C/C(=O)NCC(=O)N/N=C/c1ccccc1	none (no result: ARNT TACC3 PPI, FN deposition inh)
CC(C)CNC(=O)c1coc(=O)c(Br)c1	FN deposition inh active (no result: FGF22 binding, AF4-AF9 inh, ERp5 block)
Cc1cc(C(=O)N/N=C/c2cc([N+](=O)[O-])ccc2O)c2ccccc2n1	ARNT TACC3 PPI 75.9 (no result: FN deposition inh, FGF22 binding, AF4-AF9 inh, ERp5 block)
Cc1cc(-c2ccccc2)nc(Oc2cccc(C(F)(F)F)c2)c1S(C)(=O)=O	none (no result: FN deposition inh, FGF22 binding, AF4-AF9 inh, ERp5 block)
Cc1ccccc1NS(=O)(=O)c1ccc2[nH]c(=O)[nH]c2c1	FGF22 binding 43 (no result: ARNT TACC3 PPI)
COc1ccccc1-c1ccc2c(c1)[C@@H]1[C@@H](CCN1S(=O)(=O)c1cn(C)cn1)[C@@H](CO)N2	none (no result: PDI inh)
C[C@@H]1CN([C@H](C)CO)C(=O)c2cc(NC(=O)CCC(F)(F)F)ccc2O[C@H]1CN(C)S(=O)(=O)c1ccccc1	none (no result: FN deposition inh, PDI inh)
CO[C@@H]1CN(C)C(=O)c2ccc(NC(=O)c3cnccn3)cc2OC[C@H](C)N(C(=O)C2CC2)C[C@@H]1C	none (no result: FN deposition inh, PDI inh)
COc1ccc2c3c([nH]c2c1)[C@H](CO)N(C(=O)C1CCCC1)CC31CCN(S(C)(=O)=O)CC1	none (no result: ARNT TACC3 PPI, FN deposition inh, PDI inh)
CS(=O)(=O)N1[C@@H](C#N)[C@@H](c2ccc(C#CC3CC3)cc2)[C@@H]1CO	none (no result: PDI inh)
N/C(=N\OS(=O)(=O)c1ccc2ccccc2c1)c1ccccn1	ARNT TACC3 PPI 58.7
C=C(C)COc1ccc(-c2nc(N)ncc2-c2ccc(OC)cc2)c(O)c1	AF4-AF9 inh 28 (no result: PDI inh, FGF22 binding, ERp5 block)
C[C@@H]1CN([C@@H](C)CO)C(=O)c2cc(NS(=O)(=O)c3ccc(F)cc3)ccc2O[C@@H](C)CCCCO[C@H]1CN(C)Cc1ccccc1	none (no result: PDI inh, FGF22 binding)
Cc1cc2c(c(=O)o1)[C@@]1(C(=O)N(C)c3ccc([N+](=O)[O-])cc31)C1=C(CCCC1=O)O2	none (no result: ARNT TACC3 PPI, PDI inh)
Cn1c(=S)[nH]c(=O)c2ncc(=O)[nH]c21	FGF22 binding 44 (no result: ARNT TACC3 PPI)
Cc1ccc(S(=O)(=O)c2c(C)cc(C)nc2Oc2cccc(C(F)(F)F)c2)cc1	ARNT TACC3 PPI active (no result: FN deposition inh, FGF22 binding, AF4-AF9 inh, ERp5 block)
Cc1c(/C=N/Nc2nc3ccccc3[nH]2)c2ccccc2n1C	AF4-AF9 inh 25 (no result: ERp5 block)
NNc1ccccc1C(F)(F)F	FGF22 binding 43
COC/C=C/C1=CC2=CC(=O)C(C)(OC(=O)c3cnc4ccccc4n3)C(=O)C2=CN1CCCOC(C)C (stereo not given)	ARNT TACC3 PPI 10.8
COc1cc(OC)cc(-c2nc3ccccc3c(=O)n2OC(=O)c2ccc(Br)cc2)c1	FGF22 binding 1.7
COc1ccc([C@@H]2C/C=C\C[C@@H](c3ccc4c(c3)OCO4)NC(=O)[C@H](c3ccccc3)CC(=O)N2)c(OC)c1	none (no result: ARNT TACC3 PPI, PDI inh, FGF22 binding, AF4-AF9 inh, ERp5 block)
O=C(CC1CC1)N1CC(=O)N2[C@@H](CO)[C@@H](c3ccc(C#Cc4ccccc4)cc3)[C@@H]2C1	none (no result: ARNT TACC3 PPI, FN deposition inh, PDI inh, FGF22 binding)
CN(C)c1ccc(N=c2sc3ccccc3n2C)cc1	ARNT TACC3 PPI 72 (no result: FGF22 binding, AF4-AF9 inh, ERp5 block)
Nc1nccc(-c2cccs2)n1	FGF22 binding 43.4 (no result: FN deposition inh)
O=[N+]([O-])c1cc2c(cc1/C=N/n1c(-c3ccccn3)n[nH]c1=S)OCO2	ARNT TACC3 PPI 71 (no result: FGF22 binding, AF4-AF9 inh, ERp5 block)
O=C(CNC(=O)Cc1ccccc1)N=Nc1c(O)[nH]c2ccccc12	none (no result: ARNT TACC3 PPI)
CCN(CC)C(=O)c1nc[nH]c1C(=O)N1CCC(C)CC1	FGF22 binding 9.1
CC(=Cc1ccccc1)C=C1SC(=S)N(CCCC(=O)Nc2ccc(C(=O)O)c(O)c2)C1=O	FGF22 binding 2.6 (no result: ARNT TACC3 PPI)
COc1cc2[nH]c(=S)nc(Nc3ccc(NC(C)=O)cc3)c2cc1OC	none (no result: ARNT TACC3 PPI)

Screens deposited in PubChem by Broad Institute.
